Assay results taken from ChEMBL document CHEMBL3046705, “Design and synthesis of benzoylphenylureas with fluorinated substituents on the aniline ring as insect growth regulators” (2011).

Key:
Assay type in all cases: functional
Mythimna separata [1] = assay: Insecticidal activity against fourth-instar larval stage of Mythimna separata (Oriental armyworm) infested drug-pretreated corn leaves assessed as mortality at 50 mg/l at 25 +/-1 degC after 4 days
Mythimna separata [2] = assay: Insecticidal activity against fourth-instar larval stage of Mythimna separata (Oriental armyworm) infested drug-pretreated corn leaves assessed as mortality at 100 mg/l at 25 +/-1 degC after 4 days
Mythimna separata [3] = assay: Insecticidal activity against fourth-instar larval stage of Mythimna separata (Oriental armyworm) infested drug-pretreated corn leaves assessed as mortality at 200 mg/l at 25 +/-1 degC after 4 days
Culex pipiens pallens [4] = assay: Insecticidal activity against fourth-instar larval stage of Culex pipiens pallens (mosquito) assessed as mortality at 0.025 mg/l at 25 +/-1 degC after 8 days; conditions: 192 h
Summary of the method: (§1)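 Larvicidal test against mosquito larvae followed a previously reported procedure. Test solutions were made by dissolving each compound in acetone and adding distilled water to give the series of concentrations.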

Culex pipiens pallens [5] = assay: Insecticidal activity against fourth-instar larval stage of Culex pipiens pallens (mosquito) assessed as mortality at 0.1 mg/l at 25 +/-1 degC after 8 days; conditions: 192 h; summary of the method: as §1
Culex pipiens pallens [6] = assay: Insecticidal activity against fourth-instar larval stage of Culex pipiens pallens (mosquito) assessed as mortality at 0.05 mg/l at 25 +/-1 degC after 8 days; conditions: 192 h; summary of the method: as §1
Culex pipiens pallens [7] = assay: Insecticidal activity against fourth-instar larval stage of Culex pipiens pallens (mosquito) assessed as mortality at 2 mg/l at 25 +/-1 degC after 8 days; conditions: 192 h; summary of the method: as §1
Mythimna separata [8] = assay: Insecticidal activity against fourth-instar larval stage of Mythimna separata (Oriental armyworm) infested drug-pretreated corn leaves assessed as mortality at 25 mg/l at 25 +/-1 degC after 4 days
Mythimna separata [9] = assay: Insecticidal activity against fourth-instar larval stage of Mythimna separata (Oriental armyworm) infested drug-pretreated corn leaves assessed as mortality at 5 mg/l at 25 +/-1 degC after 4 days
Mythimna separata [10] = assay: Insecticidal activity against fourth-instar larval stage of Mythimna separata (Oriental armyworm) infested drug-pretreated corn leaves assessed as mortality at 10 mg/l at 25 +/-1 degC after 4 days
Culex pipiens pallens [11] = assay: Insecticidal activity against fourth-instar larval stage of Culex pipiens pallens (mosquito) assessed as mortality at 0.005 mg/l at 25 +/-1 degC after 8 days; conditions: 192 h; summary of the method: as §1
Mythimna separata [12] = assay: Insecticidal activity against fourth-instar larval stage of Mythimna separata (Oriental armyworm) infested drug-pretreated corn leaves assessed as mortality at 1 mg/l at 25 +/-1 degC after 4 days
Culex pipiens pallens [13] = assay: Insecticidal activity against fourth-instar larval stage of Culex pipiens pallens (mosquito) assessed as mortality at 0.0025 mg/l at 25 +/-1 degC after 8 days; conditions: 192 h; summary of the method: as §1
Mythimna separata [14] = assay: Insecticidal activity against fourth-instar larval stage of Mythimna separata (Oriental armyworm) infested drug-pretreated corn leaves assessed as mortality at 2.5 mg/l at 25 +/-1 degC after 4 days
Culex pipiens pallens [15] = assay: Insecticidal activity against fourth-instar larval stage of Culex pipiens pallens (mosquito) assessed as mortality at 0.01 mg/l at 25 +/-1 degC after 8 days; conditions: 192 h; summary of the method: as §1
Culex pipiens pallens [16] = assay: Insecticidal activity against fourth-instar larval stage of Culex pipiens pallens (mosquito) assessed as mortality at 0.25 mg/l at 25 +/-1 degC after 8 days; conditions: 192 h; summary of the method: as §1

Row | Compound | mortality at 50 µg/mL (Mythimna separata [1]) [%] | mortality at 0.025 µg/mL (Culex pipiens pallens [4]) [%] | mortality at 0.1 µg/mL (Culex pipiens pallens [5]) [%] | mortality at 0.05 µg/mL (Culex pipiens pallens [6]) [%] | mortality at 5 µg/mL (Mythimna separata [9]) [%] | mortality at 10 µg/mL (Mythimna separata [10]) [%] | mortality at 0.005 µg/mL (Culex pipiens pallens [11]) [%] | mortality at 1 µg/mL (Mythimna separata [12]) [%] | mortality at 2.5 µg/mL (Mythimna separata [14]) [%] | further results
1 | O=C(NC(=O)c1c(F)cccc1F)Nc1ccc(OCC=C(Cl)Cl)cc1 | 60 | 60 | 100 | 70 |  |  |  |  |  | mortality at 100 µg/mL (Mythimna separata [2]): 80%; mortality at 200 µg/mL (Mythimna separata [3]): 90%
2 | O=C(NC(=O)c1c(F)cccc1F)Nc1ccc(COc2cc(Cl)c(OC(F)(F)C(F)F)c(Cl)c2)cc1 |  |  |  |  | 10 | 40 |  |  |  | mortality at 2 µg/mL (Culex pipiens pallens [7]): 0%; mortality at 25 µg/mL (Mythimna separata [8]): 100%
3 | O=C(NC(=O)c1c(F)cccc1F)Nc1ccc(Oc2cc(Cl)c(OC(F)(F)C(F)F)c(Cl)c2)cc1 |  |  |  |  |  |  | 100 | 0 | 100 | mortality at 0.0025 µg/mL (Culex pipiens pallens [13]): 50%
4 | O=C(NC(=O)c1c(F)cccc1F)Nc1ccc(OC(C(F)(F)F)C(F)(F)F)cc1 |  | 70 | 100 | 80 | 90 |  |  | 0 | 80 | 
5 | O=C(NC(=O)c1c(F)cccc1F)Nc1ccc(C(F)(C(F)(F)F)C(F)(F)F)cc1 |  |  |  |  | 100 |  | 90 | 0 | 90 | mortality at 0.0025 µg/mL (Culex pipiens pallens [13]): 80%; mortality at 0.01 µg/mL (Culex pipiens pallens [15]): 100%
6 | O=C(NC(=O)c1c(F)cccc1F)Nc1cc(Cl)c(OC(F)(F)C(F)F)c(Cl)c1 [HEXAFLUMURON] |  |  |  |  |  | 80 |  |  |  | mortality at 0.25 µg/mL (Culex pipiens pallens [16]): 100%
7 | O=C(NC(=O)c1c(F)cccc1F)Nc1ccc(COC(C(F)(F)F)C(F)(F)F)cc1 | 0 |  | 80 | 30 |  |  |  |  |  | mortality at 100 µg/mL (Mythimna separata [2]): 10%; mortality at 0.25 µg/mL (Culex pipiens pallens [16]): 100%; mortality at 200 µg/mL (Mythimna separata [3]): 40%
8 | O=C(NC(=O)c1c(F)cccc1F)Nc1ccc(Oc2cc(Cl)c(OC(F)(F)C(F)F)c(Cl)c2)c(Cl)c1 | 100 | 100 |  |  |  | 60 | 30 |  |  | mortality at 25 µg/mL (Mythimna separata [8]): 90%; mortality at 0.01 µg/mL (Culex pipiens pallens [15]): 80%
